# The entries come from a sample that favours hits as a whole.
# UPR XBP1 act – activators of adaptive arm of unfolded protein response (XBP1) | CHO-XBP1 luciferase reporter, IRE1-XBP1 UPR activation, luminescence; percent of tunicamycin response, DMSO as zero | AID 463104 | 330,000 compounds, 0.33% hits | activation, % at 20 µM;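 active = versus positive control, 20 µM dose yields 30% or more activation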
#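 Assay system: CHO-XBP1 luciferase reporter cells; Schedule: 6 h treatment, 37 °C; Detection: glow luminescence from Steady-Glo reagent; Benchmarks: high control tunicamycin 10 µg/mL final, low control DMSO vehicle only.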
# B2AR ag – activates human beta-2 adrenergic receptor causing internalization. P07550. 340,000 compounds, 0.43% hits. response, % (no concentration beside the values). Am2.2-beta2AR cells, FAP receptor internalization, flow cytometry;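 active = response above a set limit, near 3 SD of response in nonfluorescent compounds, cut at about 42% in these data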
# Target sequence (P07550 whole entry, looked up): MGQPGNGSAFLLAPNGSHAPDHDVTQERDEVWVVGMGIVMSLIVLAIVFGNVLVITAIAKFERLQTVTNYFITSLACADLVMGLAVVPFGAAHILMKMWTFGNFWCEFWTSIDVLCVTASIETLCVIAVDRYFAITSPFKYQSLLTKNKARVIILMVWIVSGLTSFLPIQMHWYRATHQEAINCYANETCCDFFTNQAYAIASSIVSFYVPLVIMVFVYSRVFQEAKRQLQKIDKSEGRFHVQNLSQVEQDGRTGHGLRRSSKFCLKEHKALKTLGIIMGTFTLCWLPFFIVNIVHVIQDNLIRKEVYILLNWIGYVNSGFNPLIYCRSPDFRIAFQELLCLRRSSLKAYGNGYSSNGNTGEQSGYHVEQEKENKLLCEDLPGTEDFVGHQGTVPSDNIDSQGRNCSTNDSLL
# CHOP inh – CHOP inhibition in unfolded protein response | CHO-K1 CHOP-promoter luciferase, tunicamycin-induced, 15-18 h | inhibition, % at 10 µM | 220,000 compounds, 3.8% hits;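 active = compounds that reduced the stress-induced luciferase reporter signal by more than about 70% of percent inhibition, limit read from the data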
# UPR CHOP act – apoptotic UPR (CHOP) activation. 330,000 compounds, 0.34% hits. AID 449763. CHO-CHOP luciferase reporter, luminescence; percent of tunicamycin response over DMSO baseline. activation, % at 10 µM;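 active = at 10 µM dose, activation of 40% or more, normalized to positive control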
#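 assay system = CHO CHOP reporter cells | amount = 500 CHO-CHOP cells per well | buffer or medium = F12 with 10% FBS | incubation = 16-18 h cell attachment, then 6 h compound exposure, 37 °C | detection = luminescence read with Steady-Glo | read-out = percent activation relative to tunicamycin control | controls = tunicamycin high control, DMSO low control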
# VLA-4 inh – inhibition in a human VLA-4 binding assay | P13612 | VLA-4 expressing cells, ligand binding flow cytometry | inhibition, % (about 7 µM as worked out from the volumes in the protocol) | 330,000 compounds, 0.2% hits | AID 2557; in the data active = inhibition above about 50%
# B2AR ag CP1 – agonists of human beta-2 adrenergic receptor; shares compounds with B2AR ag; Am2.2-beta2AR cells, FAP surface receptor, flow cytometry; hits give low values; percent response (surface receptor), % at 10 µM; 1,100 compounds, 25% hits; AID 540358;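 active = surface receptor percent response at or below 58%, roughly 3 SD from nonfluorescent compounds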
# B2AR FAP counter – fluorescence artifact in beta-2AR agonist FAP counterscreen; shares compounds with B2AR ag; calls only at 10 µM; AID 588765; 1,100 tested, under 10 active; Am2.2 cells, FAP fluorogen flow cytometry; hits give low values;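 active = percent response below a set limit in fluorescence channel 1 and below 50% in channel 8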
# A number is an active result; – = inactive; · = no result given; ! = a repeat was not active.
SMILES,UPR XBP1 act,B2AR ag,CHOP inh,UPR CHOP act,VLA-4 inh,B2AR ag CP1,B2AR FAP counter
Cc1nc2ccc(C(=O)N3CCCC(CO)(Cc4ccc(F)cc4F)C3)cc2nc1C (stereo not drawn),–,–,·,–,–,·,·
CN[C@H]1CC[C@@H](c2ccc(Cl)c(Cl)c2)c2ccccc21,–,50!,–,–,–,–,–
CCOc1ccc(NC(=O)c2sc3nc(C)nc(N4CCOCC4)c3c2C)cc1,–,69,·,–,–,–,–
COc1ccc(CN2C[C@H]3CCCN3c3cc(Br)ccc3S2(=O)=O)cc1,–,44,·,–,·,–,–
Cc1cc(N2CCN(c3ccc(C(F)(F)F)cc3[N+](=O)[O-])CC2)c2ccccc2n1,–,–,·,–,–,·,·
O=C(Nc1ccccc1)c1ccccc1CCc1ccccc1,–,–,–,–,–,46,–
COc1ccc(/C=C2\SC(=O)N(CC(=O)NNC(=O)c3ccccc3O)C2=O)cc1OC,–,–,–,–,–,·,·
CCC1CCCCN1CCCNC(=O)Cn1cnc2sc(C)c(S(=O)(=O)N3CC(C)CC(C)C3)c2c1=O (stereo not drawn),–,58.9,·,–,–,–,–
COc1ccc(CCNCC(O)c2ccccc2)cc1 (stereo not drawn),–,–,–,–,–,–,–
COc1ccc(CNC(=O)CCCCCNc2nc(=S)[nH]c3ccccc23)cc1,–,128.9,–,–,–,25.7,–
COc1ccc(N(C(=O)c2cccc([N+](=O)[O-])c2)S(=O)(=O)c2ccc3c(c2)n(C)c(=O)n3C)cc1,–,54,–,–,–,–,–
COCCCN(CC(=O)Nc1ccc(F)cc1)S(=O)(=O)c1cccs1,–,–,·,–,–,·,·
O=c1oc(-c2ccc([N+](=O)[O-])cc2)nc2ccc(O)cc12,–,–,–,–,–,·,·
COc1ccc(/C=C/c2ccc(=O)n(Cc3ccccc3)n2)cc1,–,–,–,–,–,·,·
CCOc1ccc2nc(NC(=O)CSCC(=O)Nc3cc(C)on3)sc2c1,–,–,·,–,–,·,·
O=Cc1cccn1-c1ccc(O)cc1,–,–,–,–,–,·,·
CCOC(=O)c1ccc(NC(=O)Nc2ccon2)cc1,–,44,–,–,–,–,–
Cc1ccc([N+](=O)[O-])cc1Nc1nc(N2CCOCC2)nc(N2CCOCC2)n1,–,49.9,–,–,–,–,–
CCc1cccc2c1NC1(CCCC1)CC2C (stereo not drawn),–,–,91.1,–,–,–,–
CC1=C(C#N)C(c2cn(-c3ccccc3)nc2-c2cccs2)C(C#N)=C(C)N1,–,108.4,–,–,–,12.6,–
O=C(CNC(=O)C1CCCCC1)OCC(=O)c1ccc(Br)cc1,–,–,·,–,·,·,·
CN1C[C@@H]2[C@@H]3C(=O)N(Cc4ccccc4)C(=O)[C@@H]3[C@](Cc3ccccc3)(C1=O)N2C(=O)c1ccc(C(F)(F)F)cc1,·,–,·,·,·,·,·
NC(=O)CC(NC(=O)Cc1ccc(Br)cc1)c1ccc(N2CCN(c3ccccn3)CC2)c([N+](=O)[O-])c1 (stereo not drawn),–,63.3,·,–,–,–,–
COc1cc(CNCCc2ccc(S(N)(=O)=O)cc2)ccc1OCc1ccc(Cl)cc1,–,55,–,–,–,–,–
NS(=O)(=O)c1cccc(NC(=O)c2cccc(N3C(=O)c4ccccc4C3=O)c2)c1,–,–,·,–,–,–,–
SMILES,UPR XBP1 act,B2AR ag,CHOP inh,UPR CHOP act,VLA-4 inh,B2AR ag CP1,B2AR FAP counter
Cc1nnc(SCC(=O)NC2CC2)s1,–,–,·,–,–,·,·
O=C(Nc1cccnc1)c1cc(-c2ccc(Cl)cc2Cl)on1,–,–,·,–,–,·,·
CCNC(=S)N/N=C/c1cn(Cc2ccc(F)cc2)c2ccccc12,–,–,–,–,–,·,·
O[C@@H](CNC[C@H](O)c1ccccc1)c1ccccc1,–,–,–,–,–,–,–
Cn1c(CCCOc2ccc(Cl)cc2Cl)nnc1SCC(=O)Nc1cccc(F)c1,–,–,–,–,–,·,·
O=C(Nc1ccccn1)c1c(O)c2cccc3c2n(c1=O)CCC3,–,–,–,–,–,·,·
C=C1C(=O)[C@@]23[C@H](O)C[C@@H]4C(C)(C)CC[C@H](O)[C@]4(C)[C@@H]2C[C@H](O)[C@@H]1[C@H]3O,–,–,–,–,–,·,·
CCCCc1ccc(S(=O)(=O)Nc2nnc(C)s2)cc1,–,–,·,–,–,·,·
COc1ccccc1NS(=O)(=O)c1cc(NC(=O)c2cccs2)ccc1N1CCCC1,–,–,–,–,–,·,·
CCOc1ccc(-c2cc(C(=O)NCCCn3ccnc3)c3cc(Br)ccc3n2)cc1,–,50,·,–,–,–,–
CS(=O)(=O)Oc1ccc2c(c1)O/C(=C\c1cccc([N+](=O)[O-])c1)C2=O,–,–,·,–,–,·,·
CCOc1cc(CNCCc2ccc(S(N)(=O)=O)cc2)ccc1OCc1ccc(Cl)cc1,–,50,89,–,–,31,–
NC(=O)CC(NC(=O)c1ccc(Br)cc1)c1ccc(N2CCN(c3ccccn3)CC2)c([N+](=O)[O-])c1 (stereo not drawn),–,98.2,–,–,–,14.5,–
CC(NC(=O)/C(C#N)=C/c1cn[nH]c1-c1ccccc1)c1ccccc1 (stereo not drawn),–,–,–,–,–,·,·
O=c1nc(-c2ccccc2)c2ccccc2[nH]1,–,60.4,–,–,–,–,–
Cc1cccc(NC(=O)CSCC(=O)N2CCN(C(=O)c3ccco3)CC2)c1,–,–,·,–,–,·,·
CCCc1nc2oc3c(NCC(C)O)ncnc3c2c2c1CCCC2 (stereo not drawn),–,–,–,–,–,–,–
O=C(CSc1ccc(Cl)cc1)Nc1ccccc1N1CCN(C(=O)c2ccccc2)CC1,–,43.1,–,–,–,–,–
C[C@]12CCC[C@H](O1)c1c(cc3c(c1O)C(=O)c1c(O)cc(O)cc1C3=O)O2,–,–,·,–,–,·,·
CCOC(=O)c1sc(-c2ccccc2)cc1N,–,–,–,–,–,·,·
COc1ccc(S(=O)(=O)N2CCCCCC2)cc1C(=O)N(C)Cc1ccc(OC)c(OC)c1OC,–,51,·,–,–,–,–
O=C(CNC(=O)N1CC(=O)Nc2ccccc21)Nc1ccccc1F,–,42,·,–,–,–,–
COc1cc2c(cc1OC)C(c1cc(Br)ccc1F)N(C(=O)CCl)CC2 (stereo not drawn),–,–,·,–,–,·,·
COc1ccc(OCC(=O)Nc2cc(NC(=O)c3ccco3)ccc2OC)cc1,–,–,·,–,–,·,·
CC(NC(=O)C(C)N1c2cccc3cccc(c23)S1(=O)=O)c1ccccc1 (stereo not drawn),–,–,·,–,–,·,·
CN(C(=O)COc1cccc(C#N)c1)C1CCS(=O)(=O)C1 (stereo not drawn),–,–,·,–,–,·,·
CCOc1ccc(C(=O)COC(=O)Cn2cnc3c2c(=O)n(C)c(=O)n3C)cc1,–,–,·,–,–,·,·
Fc1ccc(Nc2nc(-c3ccncc3)nc3ccccc23)cc1F,–,50,–,–,–,–,–
OC(CNCCc1ccccc1)c1ccccc1 (stereo not drawn),–,–,–,–,–,–,–

# Screening data as filed in PubChem BioAssay.
